# Compound activity: PubChem BioAssay, several laboratories
# GRIN3A LBD mod = modulates the human NR3A ligand-binding domain; actives 2.5% (n = 340,000); NR3A LBD differential scanning fluorimetry, Tm shift; 0% = protein alone, 100% = glycine-bound protein; AID 1259313; Tm shift relative to glycine control, % at 25 µM;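 active means melting temperature shift of at least 10% of the positive control shift, at one fixed dose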
# EBNA-1 inh = blocks EBNA-1 binding to DNA. actives 0.34% (n = 300,000). EBNA-1 DNA binding, fluorescence polarization. inhibition, % at 14.8 µM. AID 1950; in the data active means inhibition above about 28%
# FGF22 binding = shifts melting point of recombinant human FGF22 | recombinant FGF22 thermal shift, SYPRO orange fluorescence; percent of sucrose octasulfate shift, DMSO zero | AID 651658 | Q9HCT0 | activity (Tm shift, normalised), % at 9.99 µM | actives 1.5% (n = 340,000);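 active means mean Tm shift, scaled 0 neutral to 100 positive control, at about 1.3% or above, every replicate too, limit read from the data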
# Target sequence (Q9HCT0 whole entry, looked up): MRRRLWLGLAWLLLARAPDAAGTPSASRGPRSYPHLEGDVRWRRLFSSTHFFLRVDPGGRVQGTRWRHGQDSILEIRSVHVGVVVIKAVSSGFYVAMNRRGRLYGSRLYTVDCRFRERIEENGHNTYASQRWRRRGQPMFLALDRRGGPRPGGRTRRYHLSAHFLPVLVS
# DNA FID counter = fluorescent intercalator displacement, NS3 helicase counter-screen; DNA fluorescent intercalator displacement, fluorescence; inhibition, % at 7.9 µM; actives 0.17% (n = 290,000); AID 1845; in the data active means inhibition above about 37%;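 further: 0% = vehicle and 100% = reference compound; higher means more ethidium bromide displaced from hairpin DNA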
# HCV NS3 hel inh = inhibitors of Hepatitis C virus NS3 helicase; AID 1800; NS3 helicase DNA unwinding, Cy5 molecular beacon fluorescence; actives 0.56% (n = 290,000); inhibition, % at 10.9 µM;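 active means inhibition above the mean of all tested compounds plus 3 SD, set per campaign, cut at about 35% in these data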;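 further: 0% = DMSO wells and 100% = thioflavine S control wells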
#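 Test system: hepatitis C virus NS3 helicase domain fragment enzyme. Also added: annealed dual-labelled DNA beacon duplex, ATP-started. Timing: 60 min unwinding reaction at 25 °C after ATP addition. Technique: Cy5 fluorescence. Measure: % inhibition of unwinding.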
# ZTA DNA inh = ZTA (EBV) inhibition in EBNA-1 counter-screen; P03206; ZTA-DNA binding, fluorescence polarization; inhibition, % at 11 µM; actives 0.15% (n = 320,000); AID 2234; in the data active means inhibition above about 33%
# Target sequence (P03206 whole entry, looked up): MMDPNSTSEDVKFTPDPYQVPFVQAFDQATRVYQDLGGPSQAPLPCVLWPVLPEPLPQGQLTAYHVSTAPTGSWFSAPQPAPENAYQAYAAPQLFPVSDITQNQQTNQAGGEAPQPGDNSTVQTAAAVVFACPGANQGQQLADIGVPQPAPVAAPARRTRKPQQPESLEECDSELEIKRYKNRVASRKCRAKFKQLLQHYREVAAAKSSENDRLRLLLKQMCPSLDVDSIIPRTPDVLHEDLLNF
# * marks the source's active call; other numbers are inactive results; x = no result given. Shown are actives, neighbours in structure and some others; about 3.6% of the full set was active somewhere.
SMILES,GRIN3A LBD mod,EBNA-1 inh,FGF22 binding,DNA FID counter,HCV NS3 hel inh,ZTA DNA inh
Oc1cccc(Nc2nc(-c3ccccc3)nc3ccccc23)c1,27.7*,-0.5,0.0,11.3,-23.3,4.3
CC(=O)c1ccc(NC(=O)c2cccs2)cc1,-20.6,-1.4,0.0,-2.7,-2.2,0.6
Cc1cc2oc(C(=O)Nc3ccc(S(N)(=O)=O)cc3)c(C)c2cc1Cl,24.2*,1.9,42.9*,1.4,5.3,-9.9
O=C(Nc1ccc(Cl)c(Cl)c1)c1ccc(Cn2cc(Cl)cn2)cc1,24.0*,x,-0.2,1.0,-8.5,x
Cc1ccc(-c2cc(C(=O)OCC(=O)N(C)C3CCS(=O)(=O)C3)c3ccccc3n2)o1 (stereo unspecified),-0.7,-7.6,43.2*,-20.3,22.4,18.3
O=S1(=O)CCOCCCN1Cc1ccccc1F,0.0,-4.8,0.0,-9.6,-7.3,-0.8
Cc1cc([N+](=O)[O-])nn1CCCC(=O)Nc1cc(Oc2ccccc2)cc([N+](=O)[O-])c1,1.4,-1.8,x,2.9,1.9,-2.5
C[C@@H](C(=O)N(C)C[C@H]1OCc2ccccc2-c2ccccc2C(=O)N([C@@H](C)CO)C[C@@H]1C)c1ccccc1,x,x,-0.3,x,x,x
O=C(Nc1ccc(C(=O)NN2C(=O)c3ccccc3C2=O)cc1)c1ccccc1,23.6*,12.7,1.3,-1.8,2.5,8.8
CCOc1ccc(C(=O)NCC(=O)OCC(=O)N2CCCC2)cc1,0.8,-11.4,43.5*,-3.3,3.1,-4.1
CC(=O)N(C)C[C@H]1Oc2ncc(/C=C/c3ccccc3)cc2C(=O)N([C@H](C)CO)C[C@@H]1C,x,x,-0.1,x,x,x
CO[C@H](CN(C)C(=O)c1cnccn1)[C@@H](C)CN([C@H](C)CO)S(=O)(=O)c1ccc(Cl)cc1,x,x,0.0,x,x,x
COc1ccc(S(=O)(=O)N(C)CC(=O)NCCC2=CCCCC2)cc1OC,12.7*,0.3,x,-21.3,-0.7,2.6
CCCN1[C@@H]2c3ccc(-c4ccccc4F)c(=O)n3C[C@H]1[C@H](CO)[C@H]2C(=O)NCC,x,x,0.4,x,x,x
O=S1(=O)N=C(N/N=C/c2ccc(Br)o2)c2ccccc21,-0.4,1.6,43.4*,-7.1,6.0,0.4
OCCNCc1cc(Br)ccc1OCc1ccccc1,12.6*,0.7,0.2,23.8,-22.3,-8.3
C[C@@H]1CCCCO[C@@H](CN(C)S(C)(=O)=O)[C@H](C)CN([C@@H](C)CO)C(=O)c2cc(NC(=O)c3ccncc3)ccc2O1,x,x,-0.2,x,x,x
C/C(N)=C(/C#N)C(=O)CSc1nnc(-c2ccccc2Br)o1,-1.2,15.1,x,-4.9,0.2,10.8
COCCNC(=O)C[C@H]1C[C@H]2c3cc(N(C)C)ccc3O[C@H]2[C@@H](CO)O1,x,x,-0.7,x,x,x
Cc1ccc(S(=O)(=O)/N=C2/NC(=O)/C(=C\c3cc(Br)cc(Br)c3O)S2)cc1,6.3,x,x,44.1*,33.7,x
NC(=O)c1cc(-c2ccccc2)sc1NC(=O)CN1CCCCC1,-9.5,1.9,43.0*,1.4,-16.5,20.8
CCC1CCCCN1C(=O)c1ccc2nc(Cc3ccc(OC)cc3)oc2c1 (stereo unspecified),-3.0,6.6,-0.6,-40.5,-1.3,3.6
COc1ccc(OCC(=O)NNC(=O)c2cccs2)cc1,-2.7,-2.7,x,0.0,-1.5,-1.3
CCc1cc(C(c2ccc(F)cc2)N2CCOCC2)c(NC(=O)c2ccccc2)s1 (stereo unspecified),0.8,-1.4,x,-2.8,-11.1,-5.5
COc1ccc(OC)c(NC(=O)Cn2cc(C#N)c3cc(Br)ccc32)c1,15.1*,4.0,x,-5.3,-6.9,5.2
SMILES,GRIN3A LBD mod,EBNA-1 inh,FGF22 binding,DNA FID counter,HCV NS3 hel inh,ZTA DNA inh
CCOC(=O)C1(CCCc2ccccc2)CCN(Cc2nccn2CC)CC1,0.4,-17.2,43.4*,34.8,-21.9,-1.0
CCOc1ccc(NC(=O)Cc2ccc(NC3=NC4CS(=O)(=O)CC4S3)cc2)cc1 (stereo unspecified),-0.3,2.5,0.0,-3.7,2.5,11.7
Brc1ccc(/C=N/Nc2nc3ccccc3o2)cc1,28.4*,3.8,-0.3,-4.8,-13.0,7.8
COC(=O)C[C@@H]1C[C@H]2c3cc(NC(=O)Nc4ccccc4)ccc3O[C@H]2[C@@H](CO)O1,x,x,-0.1,x,x,x
COc1ccc(NC(=O)NCc2ccco2)cc1OC,-2.1,3.7,43.8*,-0.8,6.2,-12.9
O=C(CN1CCOCC1)N[C@@H]1CC[C@@H](CCn2cc(C3CC3)nn2)O[C@@H]1CO,x,x,0.2,x,x,x
COc1ccc(CCNC(=O)C(=O)NCCC2CCCCN2S(=O)(=O)c2ccccc2)cc1 (stereo unspecified),11.2*,-4.8,0.1,x,x,-26.6
CCN(CC)C(=O)Cn1cc(S(=O)(=O)CC(=O)NCCc2ccccc2)c2ccccc21,14.8*,-3.5,0.1,-45.7,-5.0,2.4
COc1cc(/C=C(\C#N)c2ccccn2)ccc1OCc1ccccc1,-6.7,1.9,0.1,-26.2,-7.7,-3.0
CC1(C)Cc2ccccc2C(/C(C#N)=N/O)=N1,0.2,-3.8,42.9*,-5.2,-4.1,6.8
CC(C)CC#Cc1cnc2c(c1)C(=O)N([C@H](C)CO)C[C@@H](C)[C@H](CN(C)C(=O)c1ccc(F)cc1)O2,x,x,-0.3,x,x,x
C[C@H](CO)N1C[C@H](C)[C@@H](CN(C)Cc2ccc(-c3ccccc3)cc2)Oc2ccc(NC(=O)Cn3cnnn3)cc2CC1=O,x,x,-0.3,x,x,x
O=C(CSc1nc(-c2ccc(Cl)cc2)cs1)Nc1cccc([N+](=O)[O-])c1,26.6*,5.8,0.0,12.4,0.0,7.2
Nc1ccc(C(=O)N/N=C/c2cn(Cc3ccc(F)cc3)c3ccccc23)cc1,15.6*,x,0.2,-14.0,-4.3,x
COc1ccc(OC)c2sc(N(CCN(C)C)C(=O)/C=C/c3cccs3)nc12,-0.8,-15.0,-0.1,43.7*,-17.3,22.1
CCCC#Cc1ccc2c(c1)O[C@@H](CN(C)C(=O)Nc1ccc(OC)cc1)[C@H](C)CN([C@H](C)CO)S2(=O)=O,x,x,-0.4,x,x,x
COc1ccc(S(=O)(=O)Nc2ccc3c(c2)C(=O)N([C@H](C)CO)C[C@H](C)[C@@H](CN(C)C(=O)CCC(F)(F)F)OCCCC[C@@H](C)O3)cc1,x,x,-0.3,x,x,x
Cc1c(-c2cccc(NC(=O)c3ccco3)c2)nc2ncccn12,-1.6,3.4,44.3*,-17.6,4.1,-0.4
CCN(c1ccccc1)S(=O)(=O)c1ccc(C(=O)N(CCCN(C)C)c2nc3c(C)cccc3s2)cc1,-0.9,-5.8,-0.4,37.3*,-40.4,0.5
O=C(NCCCO)Nc1ccc2nc(-c3ccco3)c(-c3ccco3)nc2c1,x,1.1,x,-20.8,32.7,58.0*
O=C(Nc1ccc2oc(=O)ccc2c1)c1cc2ccccc2o1,9.2,4.8,x,-13.7,0.7,-0.8
C[C@@H]1CN([C@@H](C)CO)C(=O)c2cc(-c3cncnc3)cnc2O[C@@H]1CN(C)C(=O)Cc1cccnc1,x,x,-0.2,x,x,x
CCCCN(Cc1cc2cc(OC)ccc2[nH]c1=O)C(=O)c1ccccn1,12.5*,0.5,x,-25.3,4.6,11.2
Cc1ccc(N=Nc2c(O)ccc3n[nH]nc23)cc1,13.3*,x,-0.5,-4.6,7.5,x
COc1cccc(S(=O)(=O)Nc2ccc3c(c2)[C@@H]2C[C@@H](CC(=O)N(C)C)O[C@H](CO)[C@@H]2O3)c1,x,x,-0.1,x,x,x
COc1ccc(NC(=O)Nc2cccc3c2O[C@@H](CN(C)Cc2ccccc2)[C@@H](C)CN([C@H](C)CO)C3=O)cc1,x,x,0.1,x,x,x
